Shown are actives, neighbours in structure and some others; about 3.9% of the full set was active somewhere.
Jurkat NFkB inh – inhibitors of induced NF-kB luciferase reporter, primary screen, TCR NF-kB activation inhibitor project, cell-based, luminescence, uHTS; 330,000 tested, 0.53% active; Jurkat, PMA/ionomycin-induced NF-kB luciferase reporter; inhibition, % at 4 µM; AID 435003, 2010; in the data active means inhibition above about 50%
697 NFkB inh – inhibitors of PMA/ionomycin-induced NF-kB reporter, 697 cells, primary screen, B-cell NF-kB inhibitor project, cell-based, luminescence, uHTS; 697 B-cell NF-kB luciferase reporter, 16 h; inhibition, % at 4 µM; 330,000 tested, 0.33% active; in the data active means inhibition above about 35%
Gli-Sufu antag – Gli-Sufu pathway antagonists, primary screen, luciferase luminescence, Sufu-KO-LIGHT cells, uHTS | 340,000 tested, 0.74% active | inhibition, % at 5 µM | Sufu-KO-LIGHT fibroblasts, Gli luciferase reporter luminescence | AID 588413, 2011;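 active means inhibition above about 55%, limit read from the data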
CHOP inh – inhibitors of CHOP promoter induction, primary screen, cell-based, unfolded protein response, luciferase reporter; AID 2732, 2010; CHO-K1 CHOP-promoter luciferase, tunicamycin-induced, 15-18 h; inhibition, % at 10 µM; 220,000 tested, 3.8% active;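 active means compounds that reduced the stress-induced luciferase reporter signal by more than about 70% of percent inhibition, limit read from the data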
UPR XBP1 act – activators of adaptive XBP1 UPR arm, primary screen, cell-based, CHO-XBP1 luciferase reporter, luminescence, uHTS; IRE1-XBP1 UPR activation; percent of tunicamycin response, DMSO as zero; activation, % at 20 µM; 330,000 tested, 0.33% active; AID 463104, 2010;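 active means versus positive control, 20 µM dose yields 30% or more activation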
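incubation = overnight seeding at 37 °C, 6 h compound treatment at 37 °C | assay system = CHO-XBP1 cells stably carrying IRE1-XBP1-driven luciferase reporter | input = 1000 cells per well | detection = luciferase luminescence | dosing = single point, 20 µM final compound, 1% DMSO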
CHOP UPR activ – activators of apoptotic CHOP UPR arm, primary screen, cell-based, CHO-CHOP luciferase reporter, luminescence, uHTS; 330,000 tested, 0.34% active; AID 449763, 2010; UPR activation; percent of tunicamycin response over DMSO baseline; activation, % at 10 µM;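 active means at 10 µM dose, activation of 40% or more, normalized to positive control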
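System: CHO-CHOP luciferase reporter cell line; amount: 500 cells/well; buffer or medium: F12 medium containing 10% fetal bovine serum; incubation: 6 h compound exposure at 37 °C after overnight seeding; measured by: luciferase luminescence after 10 min with Steady-Glo reagent; evaluation: % reporter activation, DMSO baseline versus tunicamycin full activation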
Gli antag conf – Gli-SUFU pathway antagonists, confirmation, single concentration, luciferase luminescence, Sufu-KO-LIGHT cells; shares compounds with Gli-Sufu antag; Gli luciferase reporter; inhibition, % at 5 µM; 2,500 tested, 40% active; AID 602428, 2012;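 active means mean inhibition at 5 µM reaching about 45%, limit read from the data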
SufuKO cytotox – cytotoxicity in Sufu-KO-LIGHT cells, confirmation, cytotoxicity control for Gli-SUFU antagonist project, cell-based, ATP luminescence, single concentration; shares compounds with Gli-Sufu antag; cytotoxicity, % at 5 µM; 2,500 tested, 32% active;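 active means mean cytotoxicity at 5 µM above about 25%, limit read from the data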;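 further: cells exposed to compound overnight for roughly 16 to 18 hours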
Wnt3a counter – Wnt3a reporter signal inhibition, confirmation, counter-screen for Gli-SUFU antagonist project, Wnt-LIGHT cells, luminescence, single concentration; shares compounds with Gli-Sufu antag; Wnt3a-driven luciferase reporter; inhibition, % at 6.25 µM; AID 651995, 2013; 2,500 tested, 20% active;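 active means mean inhibition above about 25%, limit read from the data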
Hits are given with their value.

What do the screens show for `Cc1nnc(C)c2c(C)n(-c3ccccc3)c(C)c12`?
Jurkat NFkB inh: inactive; 697 NFkB inh: inactive; Gli-Sufu antag: 59; UPR XBP1 act: inactive; CHOP UPR activ: inactive; Gli antag conf: inactive; SufuKO cytotox: inactive; Wnt3a counter: inactive

What do the screens show for `Cc1ccc(S(=O)(=O)N(CC(O)CN2CCCCC2)c2ccccc2)cc1` (stereo not drawn)?
Jurkat NFkB inh: inactive; 697 NFkB inh: inactive; Gli-Sufu antag: 57.6; CHOP inh: inactive; UPR XBP1 act: inactive; CHOP UPR activ: inactive; Gli antag conf: inactive; SufuKO cytotox: inactive; Wnt3a counter: inactive

What do the screens show for `CCCc1cc(=O)oc2cc(C)cc(OCC(=O)N3CCC(C(=O)O)CC3)c12`?
Jurkat NFkB inh: inactive; 697 NFkB inh: inactive; Gli-Sufu antag: inactive; UPR XBP1 act: inactive; CHOP UPR activ: inactive; Gli antag conf: inactive; SufuKO cytotox: inactive; Wnt3a counter: inactive

How did Cc1nn(Cc2noc(C(=O)NC3CCC(C)CC3)n2)c(C)c1Br (stereo not drawn) do in these assays?
Jurkat NFkB inh: inactive; 697 NFkB inh: inactive; Gli-Sufu antag: inactive; UPR XBP1 act: inactive; CHOP UPR activ: inactive; Gli antag conf: 80.1; SufuKO cytotox: 28.7; Wnt3a counter: inactive

Results for Oc1ccccc1Nc1nc(NCc2ccccc2)c2ccccc2n1 ?
Jurkat NFkB inh: inactive; 697 NFkB inh: inactive; Gli-Sufu antag: inactive; CHOP inh: inactive; UPR XBP1 act: inactive; CHOP UPR activ: inactive

What do the screens show for `COc1ccccc1NC(=O)c1ccc2c(c1)N(CC#N)C(=O)C(C)(C)O2`?
Jurkat NFkB inh: inactive; 697 NFkB inh: inactive; Gli-Sufu antag: inactive; UPR XBP1 act: inactive; CHOP UPR activ: inactive; Gli antag conf: inactive; SufuKO cytotox: inactive; Wnt3a counter: inactive

What do the screens show for `CCN(Cc1ccccc1)C(=O)Cn1cnc2c1c(=O)n(C)c(=O)n2C`?
Jurkat NFkB inh: inactive; 697 NFkB inh: inactive; Gli-Sufu antag: 59; CHOP inh: inactive; UPR XBP1 act: inactive; CHOP UPR activ: inactive; Gli antag conf: inactive; SufuKO cytotox: inactive; Wnt3a counter: inactive

Results for CC(N=C1NS(=O)(=O)c2ccccc21)C(=O)NCc1ccc(F)cc1 (stereo not drawn) ?
Jurkat NFkB inh: inactive; 697 NFkB inh: inactive; Gli-Sufu antag: inactive; UPR XBP1 act: inactive; CHOP UPR activ: inactive

What do the screens show for `O=C(C1CCCCC1)N1CCN(c2ccnc3cc(Cl)ccc23)CC1`?
Jurkat NFkB inh: inactive; 697 NFkB inh: inactive; Gli-Sufu antag: inactive; CHOP inh: inactive; UPR XBP1 act: inactive; CHOP UPR activ: inactive; Gli antag conf: 57; SufuKO cytotox: inactive; Wnt3a counter: inactive

How did Cc1cc(-c2nnc(SCC(=O)Nc3ccccc3C(F)(F)F)o2)c(C)n1-c1ccccc1 do in these assays?
Jurkat NFkB inh: inactive; 697 NFkB inh: inactive; Gli-Sufu antag: 57.0; CHOP inh: inactive; UPR XBP1 act: inactive; CHOP UPR activ: inactive; Gli antag conf: 66.9; SufuKO cytotox: inactive; Wnt3a counter: 64.5

What do the screens show for `Cc1ccc(-n2c(C)nc3c(cnn3-c3ccc(F)cc3)c2=O)cc1`?
Jurkat NFkB inh: inactive; 697 NFkB inh: inactive; Gli-Sufu antag: inactive; CHOP inh: inactive; UPR XBP1 act: inactive; CHOP UPR activ: inactive

How did S=c1[nH]c2ccc3ccccc3c2[nH]1 do in these assays?
Jurkat NFkB inh: inactive; 697 NFkB inh: inactive; Gli-Sufu antag: inactive; CHOP inh: inactive; UPR XBP1 act: inactive; CHOP UPR activ: inactive

How did CN(CCOc1ccc(Cl)cc1)C(=O)c1cccc(S(=O)(=O)N2CCN(c3ccc(F)cc3)CC2)c1 do in these assays?
Gli-Sufu antag: 70; Gli antag conf: 64; SufuKO cytotox: 26; Wnt3a counter: inactive

How did CCOC(=O)N1CCN(C(=O)c2ccc3c(c2)N(C)C(=O)/C(=C\c2ccc(OCC)c(OC)c2)S3)CC1 do in these assays?
Jurkat NFkB inh: inactive; 697 NFkB inh: inactive; Gli-Sufu antag: inactive; UPR XBP1 act: inactive; CHOP UPR activ: inactive

How did O=C(Cc1ccc(S(=O)(=O)N2CCOCC2)s1)Oc1ccc(F)cc1 do in these assays?
Jurkat NFkB inh: inactive; 697 NFkB inh: inactive; Gli-Sufu antag: 96; UPR XBP1 act: inactive; CHOP UPR activ: inactive; Gli antag conf: inactive; SufuKO cytotox: inactive; Wnt3a counter: inactive

What do the screens show for `C=CCCc1ccc(C#N)c(SCc2c(C(=O)OCC)c3cc(OC(C)=O)c(Br)cc3n2C)n1`?
Jurkat NFkB inh: inactive; 697 NFkB inh: inactive; Gli-Sufu antag: 73.1; CHOP inh: 71.9; UPR XBP1 act: inactive; CHOP UPR activ: inactive; Gli antag conf: 85.4; SufuKO cytotox: 43.3; Wnt3a counter: 41.3

Results for CCCc1cc(=O)n2[nH]c(C)c(-c3ccc(OC)cc3)c2n1 ?
Jurkat NFkB inh: inactive; 697 NFkB inh: inactive; Gli-Sufu antag: inactive; UPR XBP1 act: inactive; CHOP UPR activ: inactive

How did CN1CCN(C2=Cc3ccccc3Sc3cc(F)c(Cl)cc32)CC1 do in these assays?
Jurkat NFkB inh: inactive; 697 NFkB inh: inactive; Gli-Sufu antag: inactive; CHOP inh: inactive; UPR XBP1 act: inactive; CHOP UPR activ: inactive; Gli antag conf: inactive; SufuKO cytotox: inactive; Wnt3a counter: inactive

What do the screens show for `COC(=O)c1ccc(=O)n(-c2ccc(OC)cc2)c1`?
Jurkat NFkB inh: inactive; 697 NFkB inh: inactive; Gli-Sufu antag: 76; CHOP inh: inactive; UPR XBP1 act: inactive; CHOP UPR activ: inactive; Gli antag conf: inactive; SufuKO cytotox: inactive; Wnt3a counter: inactive

How did Cc1cc(NC(=O)Cn2nnc3sc4c(c3c2=O)CCCC4)no1 do in these assays?
Jurkat NFkB inh: inactive; 697 NFkB inh: inactive; Gli-Sufu antag: inactive; CHOP inh: inactive; UPR XBP1 act: inactive; CHOP UPR activ: inactive

What do the screens show for `c1cncc(C(c2nnnn2C2CCCCC2)N2CCN3CCCC3C2)c1` (stereo not drawn)?
Jurkat NFkB inh: inactive; 697 NFkB inh: inactive; Gli-Sufu antag: inactive; CHOP inh: inactive; UPR XBP1 act: inactive; CHOP UPR activ: inactive; Gli antag conf: inactive; SufuKO cytotox: inactive; Wnt3a counter: inactive

Results for CCN1CCN(C(=O)CCc2nnc(CCc3ccc(OC)cc3)o2)[C@@H](C)C1=O ?
Jurkat NFkB inh: inactive; 697 NFkB inh: inactive; Gli-Sufu antag: inactive; UPR XBP1 act: inactive; CHOP UPR activ: inactive
